Results as given in PMC3458188 (ACS nano, 2012).

Columns and labels:
[1] = Complete blood count and metabolic profiling 24 h after PA administration; format: in vivo, mice; settings: 24 h after administration
In short: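 Blood was drawn from mice 24 h after PA or PBS administration and sent to an external laboratory for complete blood count and metabolic profiling. Groups were compared by two-way ANOVA with Bonferroni post-tests.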

[2] = 1H diffusion ordered spectroscopy; format: physicochemical; settings: DOSY, D2O, ambient temperature; 5 mM KLAK PA alone or 2.5 mM KLAK PA and 2.5 mM PEG PA
In short: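 Coassembled by dissolving each PA separately in HFIP, mixing at least 15 min, lyophilizing, redissolving in water and lyophilizing again. 1H DOSY at 600 MHz and ambient temperature in 99.9% D2O, at constant total PA of 5 mM (single PA) or 2.5 mM + 2.5 mM (mixed). 32 points were acquired with a 7 μs 90-degree pulse.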

[3] = format: in vivo, athymic nude mice bearing MDA-MB-231 tumors; settings: IP, Alexa 700-labelled KLAK PA
In short: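 Female athymic nude mice carried orthotopic MDA-MB-231 mammary tumours. Dialysed Alexa 700-conjugated PA (20 mg/kg, 1.8 mM; 2.5 μg dye) was given ip, ± 27 mg/kg coassembled PEG PA. Plasma was collected by tail bleed or terminal cardiac puncture, spun 10 000 rpm for 10 min, and read on a plate reader. Paraformaldehyde-fixed tissues were imaged as average radiant efficiency; n = 6 per time point.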

[4] = Small angle X-ray scattering; format: physicochemical; settings: 2 mM; -1 indicative of cylinders, -2 possibly bundling
In short: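 Synchrotron SAXS used 15 keV X-rays from a double-crystal monochromator and an offset CCD to cover a wide angle range. Samples at 2 mM were held in 1.5 mm quartz capillaries; incident flux was about 10^12 photons/s. Intensity was plotted on a relative scale against q = (4π/λ) sin(θ/2).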

[5] = Cryogenic and conventional TEM of nanostructures; format: physicochemical; settings: cryo-TEM
In short: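 For conventional TEM, samples were drop-cast on carbon-coated copper grids and stained with 2% aqueous uranyl acetate. For cryo-TEM, grids were blotted at 95% humidity and plunged into liquid ethane. Both were imaged at 100 keV.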

With palmitoyl-A4G3(KLAKLAK)2 [KLAK PA] the alkaline phosphatase levels ([1]; compared with PBS treated controls) was “significantly lower”, the blood glucose levels ([1]; mice) was “significantly higher” and the “diffusion coefficient of KLAK PA (peak at 2.83 ppm)” value [2] was 0.69×10^−10 m^2/s. The observed plasma half-lives ([3]; plasma fluorescence, mice) was “on the order of several hours”, the “tissue localization of fluorescence” value ([3]; tumor bearing mice, IVIS) was “predominantly localized to liver and kidney” and the “SAXS slope in the low-q range” value [4] was “approximately -2”. The fiber diameter [5] was “roughly 10 nm” and the fiber length [5] was “several hundred”.
